Data as given in ChEMBL document CHEMBL1151476, “Genetic and biochemical characterization of CAD-1, a chromosomally encoded new class A penicillinase from Carnobacterium divergens” (Antimicrob Agents Chemother, 2008).
In brackets after ≈: the same amount, converted by molar mass. Activity calls are given as the source filed them. The calls are words filed in the database; no cut-off is given here.

Assays:
Carnobacterium divergens [1] = assay: Activity of Carnobacterium divergens BM4489 penicillinase Cad-1 assessed as initial rate of hydrolysis by spectrophotometer
Carnobacterium divergens [2] = assay: Ratio of Kcat to Km of Carnobacterium divergens BM4489 penicillinase Cad-1 relative to benzyl-penicillin
Carnobacterium divergens [3] = assay: Ratio of Kcat to Km of Carnobacterium divergens BM4489 penicillinase Cad-1
Carnobacterium divergens [4] = assay: Activity of Carnobacterium divergens BM4489 penicillinase Cad-1 at 1 uM enzyme concentration assessed as initial rate of hydrolysis by spectrophotometer
Escherichia coli [5] = assay: Antimicrobial activity against Escherichia coli BL21 (DE3) harboring pAT514 by E-test; assay type: functional
Summary of the method: (§1)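 MICs read by E-test strips on Mueller-Hinton agar.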

Carnobacterium divergens [6] = assay: Antimicrobial activity against Carnobacterium divergens CIP101029 at 0.5 McFarland inoculum size by E-test; assay type: functional
Carnobacterium divergens [7] = assay: Antimicrobial activity against Carnobacterium divergens CIP101029 at 3 McFarland inoculum size by E-test; assay type: functional
Carnobacterium divergens [8] = assay: Antimicrobial activity against Carnobacterium divergens BM4490 expressing beta-lactamase CAD1 at 3 McFarland inoculum size by E-test; assay type: functional, organism-based; settings: 3 M
Carnobacterium divergens [9] = assay: Antimicrobial activity against Carnobacterium divergens BM4489 expressing beta-lactamase CAD1 at 0.5 McFarland inoculum size by E-test; assay type: functional
Carnobacterium divergens [10] = assay: Antimicrobial activity against Carnobacterium divergens BM4490 expressing beta-lactamase CAD1 at 0.5 McFarland inoculum size by E-test; assay type: functional, organism-based
Escherichia coli [11] = assay: Antimicrobial activity against Escherichia coli BL21 (DE3) by E-test; assay type: functional; summary of the method: as §1
Carnobacterium divergens [12] = assay: Antimicrobial activity against Carnobacterium divergens BM4489 expressing beta-lactamase CAD1 at 3 McFarland inoculum size by E-test; assay type: functional
[13] = Inhibition of Carnobacterium divergens BM4489 penicillinase Cad-1
Summary of the method: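 CAD-1 carried a C-terminal His6 tag and was expressed in E. coli BL21-CodonPlus(DE3)-RIPL from pAT514. It was purified by Ni affinity and Superdex 75 gel filtration. Enzyme was preincubated with varied inhibitor for 30 min at 25°C in 100 mM sodium phosphate pH 7.0, then 100 µM nitrocefin was added. Initial hydrolysis rates were followed spectrophotometrically. IC50 is the inhibitor concentration halving the rate.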

[14] = Ratio of IC50 for beta-lactamase TEM-1 over IC50 for Carnobacterium divergens BM4489 penicillinase Cad-1

| Structure (SMILES) | Km (Carnobacterium divergens [1]) | kcat (Carnobacterium divergens [1]) | kcat/Km (Carnobacterium divergens [2]) | kcat/Km (Carnobacterium divergens [3]) | Activity (Carnobacterium divergens [4]) | MIC (Escherichia coli [5]) | MIC (Carnobacterium divergens [6]) | MIC (Carnobacterium divergens [7]) | MIC (Carnobacterium divergens [8]) | MIC (Carnobacterium divergens [9]) | MIC (Carnobacterium divergens [10]) | MIC (Escherichia coli [11]) | MIC (Carnobacterium divergens [12]) | IC50 [13] | Ratio IC50 [14] |
| --- | --- | --- | --- | --- | --- | --- | --- | --- | --- | --- | --- | --- | --- | --- | --- |
| CC1(C)S[C@@H]2[C@H](NC(=O)C(C(=O)O)c3ccccc3)C(=O)N2[C@H]1C(=O)O (some centres undefined) | 245 µM | 6 s⁻¹ | 0.4 | 24000 M⁻¹ s⁻¹ | – | – | – | – | – | – | – | – | – | – | – |
| CO/N=C(\C(=O)N[C@@H]1C(=O)N2C(C(=O)O)=C(COC(N)=O)CS[C@H]12)c1ccco1 | – | – | – | – | inactive | – | – | – | – | – | – | – | – | – | – |
| CO/N=C(\C(=O)N[C@@H]1C(=O)N2C(C(=O)[O-])=C(C[N+]3(C)CCCC3)CS[C@H]12)c1csc(N)n1 | – | – | – | – | inactive | – | – | – | – | – | – | – | – | – | – |
| CO[C@@]1(NC(=O)Cc2cccs2)C(=O)N2C(C(=O)O)=C(COC(N)=O)CS[C@@H]21 | – | – | – | – | inactive | – | – | – | – | – | – | – | – | – | – |
| O=C(Cc1cccs1)N[C@@H]1C(=O)N2C(C(=O)[O-])=C(C[n+]3ccccc3)CS[C@H]12 | 26 µM | 0.56 s⁻¹ | 0.3 | 22000 M⁻¹ s⁻¹ | – | – | – | – | – | – | – | – | – | – | – |
| CC1(C)S[C@@H]2[C@H](NC(=O)[C@H](N)c3ccc(O)cc3)C(=O)N2[C@H]1C(=O)O [AMOXICILLIN] | – | – | – | – | – | > 256 µg/mL | 0.75 µg/mL (≈ 2.05 µM) | 2 µg/mL (≈ 5.47 µM) | Active | 4 µg/mL (≈ 10.9 µM) | Active | 1.5 µg/mL (≈ 4.1 µM) | 16 µg/mL (≈ 43.8 µM) | – | – |
| CC1(C)S[C@@H]2[C@H](NC(=O)[C@H](N)c3ccccc3)C(=O)N2[C@H]1C(=O)O [AMPICILLIN] | 48 µM | 153 s⁻¹ | 48 | 3.19e+06 M⁻¹ s⁻¹ | – | > 256 µg/mL | 1.5 µg/mL (≈ 4.29 µM) | 2 µg/mL (≈ 5.72 µM) | Active | 3 µg/mL (≈ 8.59 µM) | Active | 0.75 µg/mL (≈ 2.15 µM) | 24 µg/mL (≈ 68.7 µM) | – | – |
| C[C@H]1[C@H](NC(=O)/C(=N\OC(C)(C)C(=O)O)c2csc(N)n2)C(=O)N1S(=O)(=O)O [AZTREONAM] | – | – | – | – | Active | < 0.016 µg/mL | > 256 µg/mL | > 256 µg/mL | Active | > 256 µg/mL | Active | < 0.016 µg/mL | > 256 µg/mL | – | – |
| CO/N=C(\C(=O)N[C@@H]1C(=O)N2C(C(=O)O)=C(COC(C)=O)CS[C@H]12)c1csc(N)n1 [CEFOTAXIME] | – | – | – | – | inactive | – | > 256 µg/mL | > 256 µg/mL | Active | > 256 µg/mL | Active | < 0.016 µg/mL | > 256 µg/mL | – | – |
| CC(C)(O/N=C(\C(=O)N[C@@H]1C(=O)N2C(C(=O)[O-])=C(C[n+]3ccccc3)CS[C@H]12)c1csc(N)n1)C(=O)O [CEFTAZIDIME] | – | – | – | – | inactive | 0.047 µg/mL (≈ 0.086 µM) | > 256 µg/mL | > 256 µg/mL | Active | > 256 µg/mL | Active | 0.064 µg/mL (≈ 0.117 µM) | > 256 µg/mL | – | – |
| O=C(O)[C@H]1/C(=C/CO)O[C@@H]2CC(=O)N21 [CLAVULANIC ACID] | – | – | – | – | – | – | – | – | – | – | – | – | – | 4.7 µM | 60 |
| C[C@@H](O)[C@H]1C(=O)N2C(C(=O)O)=C(SCCNC=N)C[C@H]12 [IMIPENEM ANHYDROUS] | – | – | – | – | – | 0.19 µg/mL (≈ 0.635 µM) | 0.19 µg/mL (≈ 0.635 µM) | 0.19 µg/mL (≈ 0.635 µM) | Active | 0.19 µg/mL (≈ 0.635 µM) | Active | 0.25 µg/mL (≈ 0.835 µM) | 0.19 µg/mL (≈ 0.635 µM) | – | – |
| Cc1onc(-c2ccccc2)c1C(=O)N[C@@H]1C(=O)N2[C@@H]1SC(C)(C)[C@@H]2C(=O)O [OXACILLIN] | 21 µM | 62 s⁻¹ | 45 | 2.95e+06 M⁻¹ s⁻¹ | – | – | 16 µg/mL (≈ 39.9 µM) | 24 µg/mL (≈ 59.8 µM) | Active | 24 µg/mL (≈ 59.8 µM) | Active | – | 24 µg/mL (≈ 59.8 µM) | – | – |
| CC1(C)S[C@@H]2[C@H](NC(=O)Cc3ccccc3)C(=O)N2[C@H]1C(=O)O [PENICILLIN G] | 27 µM | 178 s⁻¹ | – | 6.6e+06 M⁻¹ s⁻¹ | – | > 256 µg/mL | 3 µg/mL (≈ 8.97 µM) | 6 µg/mL (≈ 17.9 µM) | Active | 12 µg/mL (≈ 35.9 µM) | Active | 4 µg/mL (≈ 12 µM) | 96 µg/mL (≈ 287 µM) | – | – |
| CCN1CCN(C(=O)N[C@@H](C(=O)N[C@@H]2C(=O)N3[C@@H]2SC(C)(C)[C@@H]3C(=O)O)c2ccccc2)C(=O)C1=O [PIPERACILLIN] | 70 µM | 64 s⁻¹ | 14 | 914000 M⁻¹ s⁻¹ | – | > 256 µg/mL | 12 µg/mL (≈ 23.2 µM) | 32 µg/mL (≈ 61.8 µM) | Active | 64 µg/mL (≈ 124 µM) | Active | 0.38 µg/mL (≈ 0.734 µM) | 128 µg/mL (≈ 247 µM) | – | – |
| CC1(C)[C@H](C(=O)O)N2C(=O)C[C@H]2S1(=O)=O [SULBACTAM] | – | – | – | – | – | – | – | – | – | – | – | – | – | 43.5 µM | – |
| C[C@]1(Cn2ccnn2)[C@H](C(=O)O)N2C(=O)C[C@H]2S1(=O)=O [TAZOBACTAM] | – | – | – | – | – | – | – | – | – | – | – | – | – | 0.27 µM | – |
| CC1(C)S[C@@H]2[C@H](NC(=O)[C@H](C(=O)O)c3ccsc3)C(=O)N2[C@H]1C(=O)O [TICARCILLIN] | 106 µM | 35 s⁻¹ | 5 | 330000 M⁻¹ s⁻¹ | – | > 256 µg/mL | 24 µg/mL (≈ 62.4 µM) | 24 µg/mL (≈ 62.4 µM) | Active | 32 µg/mL (≈ 83.2 µM) | Active | 0.75 µg/mL (≈ 1.95 µM) | 128 µg/mL (≈ 333 µM) | – | – |
